Results on 96 molecules are retold here after ChEMBL document CHEMBL4513216, “Probing the Open Global Health Chemical Diversity Library for Multistage-Active Starting Points for Next-Generation Antimalarials” (ACS Infect Dis, 2020).

This series in a line: Toxicity liver stage against HepG2, at 10uM. The conditions noted are these: human, HepG2-A16-CD81EGFP cells; read-out: INHIBITION
Set-up: test concentration 10 uM, cell line HepG2-A16-CD81EGFP. The class given is cell-based. The procedure, abridged:
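Uninfected HepG2-A16-CD81EGFP cells, 3 × 10^3 per well, 1536-well, plated on prespotted compound at 10 μM final, parasite-free screening media added to match infected plates; puromycin 10 μM positive, DMSO 0.5% negative; run in parallel with 48 h PbLuc assay at 37 °C, 5% CO2; viability by CellTiter-Glo luminescence, normalized to controls.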
With `COc1cccc(CNC(=O)CCC2=Nc3ccccc3S(=O)(=O)N2)c1`, the cytotoxicity at 10 µM turned out to be 4.19%. Then `O=C(Nc1ncc[nH]1)c1cc(-c2cccnc2)n[nH]1`, with 5.69%. As to `O=C(CSC1=NS(=O)(=O)c2cc(F)ccc2N1)Nc1ccc(Cl)c(Cl)c1`, the cytotoxicity at 10 µM amounted to 11.5%. Regarding `CCCS(=O)(=O)NCc1nc(C)cc(N2CCCC2)n1`, the cytotoxicity at 10 µM turned out to be 8.09%.

For `COC(=O)CCC(=O)N1CCc2nc(C(=O)N3CCCCC3)sc2CC1`, the cytotoxicity at 10 µM stood at 15.4%. Take `CCOCC1CN(C(=O)[C@H]2CCCO2)Cc2nnn(CC3CC3)c21` (stereo partly specified): the cytotoxicity at 10 µM was -1.99%.

For `Cc1nc(-c2cnn(C)c2)nc2c1CN(C(=O)c1ccc[nH]1)CC2`, the cytotoxicity at 10 µM came out at 13%. For the molecule `CCn1nnc2c1C(COCCN(C)C)CN(c1nncs1)C2` (stereo unspecified), the cytotoxicity at 10 µM was found to be 1.52%. Then `Cc1ccc(N2CC[C@@H]3[C@@H](CO[C@H]3CNC(=O)c3ccco3)C2)nn1`, with 9.43%. For `Cc1noc([C@@]23CCO[C@@H]2CCN(C(=O)c2cc(C)c(C)s2)C3)n1`, the cytotoxicity at 10 µM is 8.73%. As to `COCCN1C(=O)[C@]2(CC[C@@H]3CN(C(=O)NC(C)C)C[C@@H]32)N=C1C`, the cytotoxicity at 10 µM is -57.5%. Consider `Cc1ccsc1C(=O)N1CCC2(CC(C(=O)N(C)C(C)C)=NO2)C1` (stereo unspecified), for which the cytotoxicity at 10 µM is -126%. For the molecule `COCC(=O)N1CCCn2c(CN3CCCC3)nnc2C1`, the cytotoxicity at 10 µM was -130%.

With `O=S(=O)(C1CC1)N1CCC2(COCc3cnc(NCC4CC4)nc32)C1` (stereo unspecified), the cytotoxicity at 10 µM turned out to be 6.38%. For the molecule `Cc1ccc2c(c1)C1(CC2)CCN(c2nncs2)CC1`, the cytotoxicity at 10 µM amounted to 9.43%.

Regarding `Cc1nc(NCc2ccccn2)c2c(n1)c(C)nn2C`, the cytotoxicity at 10 µM is -1.02%.

With `COc1cc2cc(C(=O)NCC(=O)O)n(C)c2c(OC)c1OC`, the cytotoxicity at 10 µM was -77.3%. With `COc1ccccc1C(=O)Nc1c(F)c(C(=O)NCCC(C)C)nn1C`, the cytotoxicity at 10 µM was -11.1%. Consider `Cc1nn(C)c2c(NCc3ccc(F)cc3)nc(C3CC3)nc12`, for which the cytotoxicity at 10 µM was 0.107%. Consider `CCc1cc(=O)n(CC(=O)N2CCC(C)CC2)c(-c2ccccc2)n1`, for which the cytotoxicity at 10 µM came to 10.8%. Take `Fc1ccc(Nc2ccc(C3CCN(Cc4ncc[nH]4)CC3)nc2)nc1`: the cytotoxicity at 10 µM was -1.85%. With `O=C(O)c1ccccc1-c1ccc(CNC(=O)C2CCOCC2)cc1`, the cytotoxicity at 10 µM was 1.33%.

In the case of `N#CC1(C(=O)N2CCOC(c3ccc(Cl)cc3)C2)CCCC1` (stereo unspecified), the cytotoxicity at 10 µM came out at 1.36%.

For `COc1ccccc1CC(C)(C)C(=O)NCC(=O)Nc1cccnc1`, the cytotoxicity at 10 µM worked out at 9.21%. On to `CN(C)C(=O)CCC[S+]([O-])Cc1cc(Cl)ccc1Cl` (stereo unspecified), for which the cytotoxicity at 10 µM worked out at 12.5%. The figure for `CN(C)C(=O)CCC[S+]([O-])Cc1ccc(Cl)c(Cl)c1` (stereo unspecified) is 12.4%; for `Cn1cccc(NC(=O)NCCc2cccc(O)c2)c1=O` it is -43.6%; for `CCc1ncnc(N2CCOCC2C2CC2)c1F` (stereo unspecified) it is -6.62%. Then `CCn1cnnc1CNC(=O)NCC(C(C)C)N1CCOCC1` (stereo unspecified), with 13.5%. As for `CSCCC(NC(N)=O)C(=O)NCc1ccc(-n2cccn2)cc1` (stereo unspecified), the cytotoxicity at 10 µM was 18%.

As for `CSCc1cc(F)ccc1CNC(=O)N1CCC(CO)CC1`, the cytotoxicity at 10 µM came to 1.82%.

Take `CC(C(N)=O)N(C)Cc1ccccc1C(F)(F)F` (stereo unspecified): the cytotoxicity at 10 µM is -5.54%. Consider `NC(=O)Nc1ccc(C(=O)NCCn2cccc2)cc1`, for which the cytotoxicity at 10 µM was -1.23%. Turning to `C=C(C)CN1CCC(NC(=O)NCCc2cccc(C(N)=O)c2)CC1`, the cytotoxicity at 10 µM turned out to be 11.4%. Then `CCOCC(=O)NC1(c2cccc(Cl)c2)CC1`, with 3%; and `CSc1ccc(CN(C)Cc2noc(C(C)(C)C)n2)cc1`, with -8.58%; and `Cc1cccc(C2(NC(=O)CCCn3cncn3)CCCC2)c1`, with 15%. Consider `CN(Cc1nnc(C2CC2)o1)C1CCN(CCc2cccs2)C1` (stereo unspecified), for which the cytotoxicity at 10 µM is -2.01%. For the molecule `CCc1nc(CN2CCCC(N(C)CCc3cccs3)C2)no1` (stereo unspecified), the cytotoxicity at 10 µM came out at 15.5%.

With `CCOc1ncccc1NC(=O)Nc1c(C)nn(C(C)C)c1C`, the cytotoxicity at 10 µM worked out at 17.8%. In the case of `CCN(CC1CCOC1)C(=O)c1cc(Cl)c2c(c1)OCO2` (stereo unspecified), the cytotoxicity at 10 µM turned out to be 8.88%. With `CCNC(=O)N1CCC(NC(=O)NCCc2cc(F)cc(F)c2)C1` (stereo unspecified), the cytotoxicity at 10 µM was -43.4%. As for `CC(C)(C)c1nc(CN2CCCC2c2nnc3ccccn23)no1` (stereo unspecified), the cytotoxicity at 10 µM was -1.99%. Then `Cc1ccsc1CNC(=O)c1ccc(N2CCOC2=O)cc1`, with 22.2%; and `Cc1nc(C(=O)N2CC(C)Sc3ccccc32)cs1` (stereo unspecified), with -3.71%.

For `NS(=O)(=O)CCNC(=O)c1nnn(-c2ccccc2)c1C1CC1`, the cytotoxicity at 10 µM was -12.2%.

For `CCc1nc(CCNC(=O)C2CCOC2)sc1C` (stereo unspecified), the cytotoxicity at 10 µM was -20.4%.

As for `CC(C)(C)c1nc(CN2CCC(c3nc4cc(Cl)ccc4o3)CC2)no1`, the cytotoxicity at 10 µM turned out to be 3.9%.

Consider `CC(C)n1c2ccccc2c2c1cc(C(=O)O)n2C(=O)N(C)C`, for which the cytotoxicity at 10 µM is -94.3%. Consider `Cc1csc(CN2C[C@@H]3CN(C)CCO[C@@H]3C2)n1`, for which the cytotoxicity at 10 µM was -105%.

On to `O=C(CC1CC2(CCNCC2)c2ccccc21)NCC1CC1` (stereo unspecified), for which the cytotoxicity at 10 µM is -118%. With `CS(=O)(=O)NC[C@]12COC[C@H]1CN(C(=O)C1CC(F)(F)C1)C2`, the cytotoxicity at 10 µM was -95.5%.

Regarding `Cc1ccc(CN2CCC3(CC(C(=O)NC4CCC4)=NO3)C2)o1` (stereo unspecified), the cytotoxicity at 10 µM is -97.5%. The figure for `Cc1ccoc1C(=O)N1C[C@@H](OCC2CCOCC2)[C@H]2OCCC[C@H]21` is 4.11%; for `Cn1cccc1C(=O)N1CCCC2(CCCN2Cc2cccnc2)C1` (stereo unspecified) it is 2.88%; for `Cc1cc(N2CCC3(CCCN(CCO)C3=O)C2)nc2ccccc12` (stereo unspecified) it is 3.69%. For the molecule `COCCC(=O)N1CCCC(CCC(=O)Nc2ccc(Cl)cc2)C1` (stereo unspecified), the cytotoxicity at 10 µM is 6.48%. Then `COc1cccc2c(=O)n(C3CCNCC3)cnc12`, with -53.4%; and `CCn1ccnc1CN(C)c1cc(N(C)C)ncn1`, with -42.1%. `CCCn1ncc(CN(CCN(C)C)Cc2ccsc2)c1C`: the cytotoxicity at 10 µM came out at 12.2%. In the case of `CCCN1CCC(CC(=O)N2CC(C)(C)[C@@](C)(O)C2)CC1`, the cytotoxicity at 10 µM is 2.65%. Then `CCNC(=O)C1CCN(Cc2ccc(C(=O)Nc3nnc(C)s3)cc2)C1` (stereo unspecified), with -0.834%; and `CCN1CCCC(C)(C(=O)NCc2nncn2CCc2ccccc2)C1` (stereo unspecified), with -10.2%.

`COc1ccc(CN(C)C2CSCCSC2)c2cccnc12`: the cytotoxicity at 10 µM is 31.7%. As to `COCCC1(C(=O)O)CCCN(Cc2cc3c(cc2C)OCO3)C1` (stereo unspecified), the cytotoxicity at 10 µM was -2.37%.

Consider `CN1CCN(c2cnn(CCn3cccn3)c(=O)c2)CC1`, for which the cytotoxicity at 10 µM was -47.4%. In the case of `COc1ccc2c(c1)OCC(Cc1ccc(C)nc1N)C2` (stereo unspecified), the cytotoxicity at 10 µM was -2.57%. Regarding `c1cncc(NCCNC2CSCCSC2)c1`, the cytotoxicity at 10 µM is 15.8%.

On to `Cc1cc2c(c(-c3cncc(C(=O)N4CCCC4)n3)c1)OC(CN)C2` (stereo unspecified), for which the cytotoxicity at 10 µM is -45.7%.

`Cc1cc(CN(C)Cc2csc(-c3cccs3)n2)n[nH]1`: the cytotoxicity at 10 µM was -4.14%. The figure for `COCCN(C)C[C@@H]1CN(C(=O)c2ccc(=O)n(C)c2)C[C@@H]1CO` is -11.1%; for `CC(c1ccon1)N(C)C(=O)C1CCN(C(=O)C2CCC2)CC1` (stereo unspecified) it is 7.13%.

Turning to `Cn1c(-c2cc3n(n2)CCCN(CC(=O)O)C3)nc2ccccc21`, the cytotoxicity at 10 µM is 2.68%.

`O=C1N(CCC2CCCCC2)CCCC1(O)CNCCc1ccccc1` (stereo unspecified): the cytotoxicity at 10 µM was -8.92%. With `COc1cccc(-c2nccnc2C2CCN(C(C)=O)CC2)c1`, the cytotoxicity at 10 µM amounted to 1.47%. Then `CCN1CCN(c2ncc(-c3cc(C)no3)c(-c3ccc(C)s3)n2)CC1`, with 2.44%; and `Cc1csc2nc3n(c(=O)c12)CCN(C(=O)c1ccncc1)CC3`, with -2.65%; and `CN(Cc1cccnc1)C1CCCN(Cc2noc(C3CC3)n2)C1` (stereo unspecified), with -4.95%. For the molecule `c1ccc(-n2ncc(CNCC3CCCN3c3cccnn3)n2)cc1` (stereo unspecified), the cytotoxicity at 10 µM was -6.71%.

As to `NC(=O)C1CN(C(=O)Nc2ccccc2-c2cccs2)CCO1` (stereo unspecified), the cytotoxicity at 10 µM was -4.84%. Turning to `CC(C)C(C(=O)N1CCC(Nc2cccnn2)CC1)n1cncn1` (stereo unspecified), the cytotoxicity at 10 µM was -4.35%.

Regarding `Clc1ccc(C2(CNC3=NCCN3)CC2)cc1`, the cytotoxicity at 10 µM amounted to 7.38%. For `Cc1nc2c(c(NC3CC3)n1)CCN(C(=O)CCO)CC2`, the cytotoxicity at 10 µM is -68.3%. Consider `COCC1CN(CC2CC2)Cc2nn(CC3CC3)cc21` (stereo unspecified), for which the cytotoxicity at 10 µM was -71.4%.

Turning to `N#Cc1ccc(CN2CC3(CCCCN3c3cccnc3)CC2=O)cc1` (stereo unspecified), the cytotoxicity at 10 µM was 0.995%. For `COC1COC2(CCN(Cc3ccc4ccccc4n3)CC2)C1` (stereo unspecified), the cytotoxicity at 10 µM was 5.05%. Take `N#Cc1cccc(CN2CC3(CCCCN3c3cccnc3)CC2=O)c1` (stereo unspecified): the cytotoxicity at 10 µM is -7.27%. `CS(=O)(=O)N1CCOCC2(CCN(Cc3ccc[nH]3)CC2)C1`: the cytotoxicity at 10 µM was -7.02%.

For `CS(=O)(=O)N1CCOCC2(CN(Cc3ccc(F)cc3)CCO2)C1` (stereo unspecified), the cytotoxicity at 10 µM was 1.42%. For the molecule `c1cncc(-c2ccc3c(c2)CCC32CCN(Cc3nccs3)CC2)c1`, the cytotoxicity at 10 µM worked out at 36%. For `c1ccc(CN2Cc3nccn3CC(Cn3cccn3)C2)nc1` (stereo unspecified), the cytotoxicity at 10 µM was -105%. Regarding `Cn1cc(N2CC3(COCCN(Cc4nccs4)C3)OCC2=O)cn1` (stereo unspecified), the cytotoxicity at 10 µM is -79.9%. As to `O=C1CCCN1CC1CN(CC2CCOCC2)Cc2nccn2C1` (stereo unspecified), the cytotoxicity at 10 µM stood at 1.65%. With `COc1ccc(CN2CCc3ncnc(OC(C)C)c3CC2)cc1`, the cytotoxicity at 10 µM was -1.99%.

In the case of `Cc1nc(CN2C(=O)C[C@H]3[C@H]2CCN3CC2CCOC2)cs1` (stereo partly specified), the cytotoxicity at 10 µM is -151%. As to `O=C(NCCc1ccccc1)N1C[C@@H]2C[C@H](C(=O)N3CCCC3)[C@H](C1)O2`, the cytotoxicity at 10 µM came out at 6.95%.
